From PMC9889102 (European journal of medicinal chemistry, 2022)
pIC50: −log10 of the molar value. Like-named read-outs stand apart in the source and are kept apart here.

Experiments:
[1] = molecular target: T1, fast rabbit skeletal myosin (Oryctolagus cuniculus, UniProt Q28641); assay: Steady-state actin-activated Mg2+ ATPase inhibition, skeletal myosin; format: biochemical; conditions: cardiac IC50 (x) / skeletal IC50 (y)
In short: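 Rabbit psoas skeletal myosin (unphosphorylated, 0.1 mg/mL final) with rabbit psoas F-actin (32 μM) at 30 °C, pH 7.0 MOPS buffer (50 mM NaCl, 0.1 mM EGTA, 5 mM MgCl2, 2 mM ATP, 1 mM DTT), 2% DMSO. IC50 taken as half-maximal reduction of steady-state rate. Selectivity is cardiac IC50 (bovine left-ventricle myosin, 0.5 mg/mL) divided by skeletal IC50.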

[2] = molecular target: phosphorylated chicken gizzard smooth muscle myosin (Gallus gallus, UniProt P10587); assay: Steady-state actin-activated Mg2+ ATPase inhibition, smooth muscle myosin; format: biochemical
In short: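 Chicken gizzard smooth muscle myosin was fully phosphorylated (checked by urea gel), never frozen, and used within 2–3 weeks. It was run at 0.2 mg/mL final with 32 μM rabbit F-actin at 30 °C in MOPS pH 7.0, 50 mM NaCl, 0.1 mM EGTA, 5 mM MgCl2, 2 mM ATP, 1 mM DTT. DMSO was 2%, with dilutions from a 25 mM stock. IC50 is the half-maximal drop in steady-state ATPase.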

[3] = molecular target: T1, fast rabbit skeletal myosin; conditions: previously reported ketimines; favoured isoform; ref [25]; cited from earlier work
[4] = tested on: NM-IIB (cytokinesis in Cos-7 cells); assay: Cytokinesis inhibition in Cos-7 cells; format: cell-based; conditions: 24 h, 37 °C
In short: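 Cos-7 cells (4,000/well) were pre-grown 24 h, then exposed 24 h at 37 °C, 5% CO2 to test compound at 40 μM final in 1% DMSO. Controls were 1% DMSO and media (negative), plus para-aminoblebbistatin 20 μM and (−)-blebbistatin 10 μM (positive). Staining was fluorescein diacetate, Hoechst 33342 and propidium iodide for 10 min. N/C is Hoechst nuclei (excluding PI-positive) per FDA-stained cell. Triplicate wells, ≥2 experiments, ≥600 cells/well.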

[5] = ref [25], cited from earlier work
[6] = tested on: BEAS-2B, MCF-7 and A549; conditions: normal human cell line BEAS-2B and cancer cell lines MCF-7 and A549; ref [41]; cited from earlier work
[7] = 99:1 (v/v) PBS/methanol, room temperature; ref [25]; cited from earlier work

T1 sequence (Q28641 whole entry): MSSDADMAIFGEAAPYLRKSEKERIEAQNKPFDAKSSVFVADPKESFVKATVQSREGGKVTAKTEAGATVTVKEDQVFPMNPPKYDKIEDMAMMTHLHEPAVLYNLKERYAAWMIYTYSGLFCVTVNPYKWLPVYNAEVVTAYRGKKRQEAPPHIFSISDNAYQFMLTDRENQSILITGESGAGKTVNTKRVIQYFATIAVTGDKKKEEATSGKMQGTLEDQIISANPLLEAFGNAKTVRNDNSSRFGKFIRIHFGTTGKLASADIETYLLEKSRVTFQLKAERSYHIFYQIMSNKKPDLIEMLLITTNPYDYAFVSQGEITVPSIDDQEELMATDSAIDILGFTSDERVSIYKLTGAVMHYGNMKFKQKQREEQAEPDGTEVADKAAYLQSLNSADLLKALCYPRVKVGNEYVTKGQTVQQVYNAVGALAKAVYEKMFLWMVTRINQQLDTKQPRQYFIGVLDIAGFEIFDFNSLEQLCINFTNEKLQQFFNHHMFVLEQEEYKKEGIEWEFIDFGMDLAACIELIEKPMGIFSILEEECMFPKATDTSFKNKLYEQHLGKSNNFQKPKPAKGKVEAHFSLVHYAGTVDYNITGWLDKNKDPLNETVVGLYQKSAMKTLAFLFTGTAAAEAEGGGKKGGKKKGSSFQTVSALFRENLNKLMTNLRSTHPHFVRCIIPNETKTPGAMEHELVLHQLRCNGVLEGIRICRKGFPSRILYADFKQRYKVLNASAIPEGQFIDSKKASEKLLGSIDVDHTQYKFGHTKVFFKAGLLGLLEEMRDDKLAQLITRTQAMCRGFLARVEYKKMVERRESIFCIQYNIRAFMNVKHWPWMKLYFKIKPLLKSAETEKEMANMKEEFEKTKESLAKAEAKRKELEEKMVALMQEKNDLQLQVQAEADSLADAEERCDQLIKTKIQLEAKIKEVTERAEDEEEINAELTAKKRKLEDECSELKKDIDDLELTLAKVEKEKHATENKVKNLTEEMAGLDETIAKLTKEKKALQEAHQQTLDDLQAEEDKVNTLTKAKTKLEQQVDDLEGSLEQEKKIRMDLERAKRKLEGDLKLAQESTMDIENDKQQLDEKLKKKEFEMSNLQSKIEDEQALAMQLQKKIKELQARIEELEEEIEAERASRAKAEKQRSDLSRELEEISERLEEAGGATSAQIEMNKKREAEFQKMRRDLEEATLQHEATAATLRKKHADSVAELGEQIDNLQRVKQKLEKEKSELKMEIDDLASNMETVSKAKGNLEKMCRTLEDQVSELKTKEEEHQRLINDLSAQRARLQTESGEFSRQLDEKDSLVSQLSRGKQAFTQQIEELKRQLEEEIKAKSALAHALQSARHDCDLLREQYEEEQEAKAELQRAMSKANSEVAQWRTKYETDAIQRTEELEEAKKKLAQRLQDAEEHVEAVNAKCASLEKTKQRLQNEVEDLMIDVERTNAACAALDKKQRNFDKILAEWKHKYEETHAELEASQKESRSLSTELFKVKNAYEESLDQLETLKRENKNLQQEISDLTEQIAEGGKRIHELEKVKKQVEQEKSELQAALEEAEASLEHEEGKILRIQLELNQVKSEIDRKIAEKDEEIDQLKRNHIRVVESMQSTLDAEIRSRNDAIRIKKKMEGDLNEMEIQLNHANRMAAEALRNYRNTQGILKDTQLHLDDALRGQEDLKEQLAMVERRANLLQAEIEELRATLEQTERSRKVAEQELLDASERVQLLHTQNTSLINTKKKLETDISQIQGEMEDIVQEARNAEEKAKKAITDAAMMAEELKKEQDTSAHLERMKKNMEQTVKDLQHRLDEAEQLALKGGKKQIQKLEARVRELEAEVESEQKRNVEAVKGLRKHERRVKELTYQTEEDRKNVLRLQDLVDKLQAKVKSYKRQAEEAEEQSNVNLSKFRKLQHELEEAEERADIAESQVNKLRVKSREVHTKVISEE
T1 sequence (P02602 whole entry partner): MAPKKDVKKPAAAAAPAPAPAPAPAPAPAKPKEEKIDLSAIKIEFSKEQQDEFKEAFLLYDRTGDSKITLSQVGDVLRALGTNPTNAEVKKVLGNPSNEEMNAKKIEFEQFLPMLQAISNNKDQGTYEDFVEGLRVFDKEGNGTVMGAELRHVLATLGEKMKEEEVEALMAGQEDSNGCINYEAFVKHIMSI
T1 sequence (P02608 whole entry partner): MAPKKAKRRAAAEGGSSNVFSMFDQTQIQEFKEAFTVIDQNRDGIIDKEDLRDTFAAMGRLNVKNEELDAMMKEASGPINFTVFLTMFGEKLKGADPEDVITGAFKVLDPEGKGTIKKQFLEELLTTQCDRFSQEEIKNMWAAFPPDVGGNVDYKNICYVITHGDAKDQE
phosphorylated chicken gizzard smooth muscle myosin, sequence (P10587 2-1979 limits assumed): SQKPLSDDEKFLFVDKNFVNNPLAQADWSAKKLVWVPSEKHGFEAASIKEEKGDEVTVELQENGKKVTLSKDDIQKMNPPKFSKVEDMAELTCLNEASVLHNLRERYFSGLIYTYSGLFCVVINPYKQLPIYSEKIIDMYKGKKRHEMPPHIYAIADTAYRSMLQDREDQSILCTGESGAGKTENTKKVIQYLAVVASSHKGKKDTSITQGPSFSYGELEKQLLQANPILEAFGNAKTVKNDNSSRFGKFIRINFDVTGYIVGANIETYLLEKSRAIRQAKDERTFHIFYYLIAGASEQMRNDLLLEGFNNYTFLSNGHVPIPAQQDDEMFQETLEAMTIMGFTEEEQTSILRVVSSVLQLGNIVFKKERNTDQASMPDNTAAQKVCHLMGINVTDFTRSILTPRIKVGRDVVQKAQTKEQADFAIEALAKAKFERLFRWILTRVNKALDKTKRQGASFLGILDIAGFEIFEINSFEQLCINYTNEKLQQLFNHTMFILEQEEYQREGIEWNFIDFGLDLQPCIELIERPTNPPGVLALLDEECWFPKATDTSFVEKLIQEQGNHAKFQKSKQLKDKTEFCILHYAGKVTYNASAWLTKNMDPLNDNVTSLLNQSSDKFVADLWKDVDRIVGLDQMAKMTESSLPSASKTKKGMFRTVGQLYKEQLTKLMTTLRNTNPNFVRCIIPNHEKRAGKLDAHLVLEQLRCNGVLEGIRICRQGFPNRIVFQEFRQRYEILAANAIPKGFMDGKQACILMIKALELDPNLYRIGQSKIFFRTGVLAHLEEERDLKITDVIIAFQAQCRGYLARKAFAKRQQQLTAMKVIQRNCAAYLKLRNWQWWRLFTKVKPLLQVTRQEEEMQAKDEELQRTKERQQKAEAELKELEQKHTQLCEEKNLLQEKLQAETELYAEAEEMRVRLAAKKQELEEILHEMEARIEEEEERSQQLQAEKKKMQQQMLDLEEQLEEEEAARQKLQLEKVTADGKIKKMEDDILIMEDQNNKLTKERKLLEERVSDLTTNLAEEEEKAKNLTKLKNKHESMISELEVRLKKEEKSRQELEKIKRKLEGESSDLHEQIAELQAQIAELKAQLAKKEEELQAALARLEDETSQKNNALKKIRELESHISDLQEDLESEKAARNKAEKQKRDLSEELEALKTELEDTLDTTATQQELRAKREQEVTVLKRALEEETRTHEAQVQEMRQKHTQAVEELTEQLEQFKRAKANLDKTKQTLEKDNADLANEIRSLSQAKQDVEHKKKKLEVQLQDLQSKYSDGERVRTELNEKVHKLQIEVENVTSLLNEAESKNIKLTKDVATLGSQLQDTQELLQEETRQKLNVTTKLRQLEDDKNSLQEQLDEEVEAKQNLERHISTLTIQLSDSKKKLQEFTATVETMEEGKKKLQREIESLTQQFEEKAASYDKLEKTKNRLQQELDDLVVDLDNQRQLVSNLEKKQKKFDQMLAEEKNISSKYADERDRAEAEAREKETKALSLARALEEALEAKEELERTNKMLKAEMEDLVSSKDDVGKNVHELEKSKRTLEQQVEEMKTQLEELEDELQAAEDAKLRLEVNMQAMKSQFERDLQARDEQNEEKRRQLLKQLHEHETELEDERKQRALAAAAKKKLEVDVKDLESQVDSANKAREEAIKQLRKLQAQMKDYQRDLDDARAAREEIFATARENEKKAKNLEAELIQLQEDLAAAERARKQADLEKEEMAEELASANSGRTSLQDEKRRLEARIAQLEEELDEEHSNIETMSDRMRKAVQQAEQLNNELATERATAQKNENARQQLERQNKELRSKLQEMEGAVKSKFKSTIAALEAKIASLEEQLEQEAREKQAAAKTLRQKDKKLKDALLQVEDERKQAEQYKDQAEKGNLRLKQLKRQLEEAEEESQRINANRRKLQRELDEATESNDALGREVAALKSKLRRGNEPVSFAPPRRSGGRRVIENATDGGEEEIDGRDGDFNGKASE

Molecule | pIC50 [2] | other results
COc1ccc(COCCC/N=C(\C)c2c(O)c3ccccc3oc2=O)cc1 [Analog 13b] | ≤ 4.00 | Selectivity x/y [1]: ≥ 2.0
CCOCCC/N=C/c1c(O)c2ccccc2oc1=O [Analog 8a, 3-(N-(3-Ethoxypropyl)methanimidoyl)-4-hydroxy-2H-chromen-2-one] | ≤ 4.00 | –
C/C(=N\Cc1cccc(C)c1)c1c(O)c2ccccc2oc1=O [JB069] | – | Selectivity (cardiac vs. skeletal myosin inhibition) [3]: cardiac-selective
CCCCN(CCC/N=C(\C)c1c(O)c2ccccc2oc1=O)Cc1cccc(OC)c1 [Analog 19, 3-(N-(N’-Butyl-N’−3-methoxybenzyl-3-aminopropyl)ethanimidoyl)-4-hydroxy-2H-chromen-2-one] | ≤ 4.00 | –
COc1cccc(C/N=C(\C)c2c(O)c3ccccc3oc2=O)c1 [Analog 6a, 4-Hydroxy-3-(N-(3-methoxybenzyl)ethanimidoyl)-2H-chromen-2-one] | ≤ 4.00 | –
COCCC/N=C(\C)c1c(O)c2ccccc2oc1=O [Analog 5c, 4-Hydroxy-3-(N-(3-methoxypropyl)ethanimidoyl)-2H-chromen-2-one] | ≤ 4.00 | –
Cc1ccc2c(c1)C(=O)[C@]1(O)CCN(c3ccccc3)C1=N2 [Blebbistatin, blebbistatin, reference compound] | – | Inhibition of cytokinesis (nuclei to cell ratio, N/C) ([4]; positive control, 10 μM): inhibited cytokinesis
COCC/N=C(\C)c1c(O)c2ccccc2oc1=O [Analog 5a, 4-Hydroxy-3-(N-(2-methoxyethyl)ethanimidoyl)-2H-chromen-2-one] | ≤ 4.00 | –
C/C(=N\Cc1ccccc1)c1c(O)c2ccccc2oc1=O [Analog 2] | – | Kinetic solubility ([5]; pH 7.4 PBS, 2.5% DMSO): 100 µM
3-(N-butylethanimidoyl)-4-hydroxy-2H-chromen-2-one [BHC, reference compound] | – | Kinetic solubility ([5]; nephelometry in PBS (pH 7.4) containing 2.5% DMSO): 607 ± 2 μm
C/C(=N\Cc1ccc(C)cc1)c1c(O)c2ccccc2oc1=O [JB060] | – | Selectivity (cardiac vs. skeletal myosin inhibition) [3]: skeletal-selective
CCOCC/N=C(\C)c1c(O)c2ccccc2oc1=O [Analog 5b, 3-(N-(2-Ethoxyethyl)ethanimidoyl)-4-hydroxy-2H-chromen-2-one] | ≤ 4.00 | –
COc1ccc(C/N=C(\C)c2c(O)c3ccccc3oc2=O)cc1 [Analog 6b, 4-Hydroxy-3-(N-(4-methoxybenzyl)ethanimidoyl)-2H-chromen-2-one] | ≤ 4.00 | Inhibition of cytokinesis (nuclei to cell ratio, N/C) ([4]; 40 μM): did not inhibit cytokinesis; Cytotoxicity [6]: low μM range
Cc1ccc2c(c1)C(=O)[C@]1(O)CCN(c3ccc(N)cc3)C1=N2 [para-aminoblebbistatin, reference compound] | – | Inhibition of cytokinesis (nuclei to cell ratio, N/C) ([4]; positive control, 20 μM): inhibited cytokinesis
C/C(=N\CCCOCc1ccc2c(c1)OCO2)c1c(O)c2ccccc2oc1=O [Analog 13c] | ≤ 4.00 | Inhibition of cytokinesis (nuclei to cell ratio, N/C) ([4]; 40 μM): no cytokinesis inhibition
C/C(=N\Cc1ccncc1)c1c(O)c2ccccc2oc1=O [JB031] | – | half-life for hydrolysis [7]: 84 ± 12 h
CCOCCC/N=C(\C)c1c(O)c2ccccc2oc1=O [Analog 5d, 3-(N-(3-Ethoxypropyl)ethanimidoyl)-4-hydroxy-2H-chromen-2-one] | ≤ 4.00 | –
COc1cc(/C=C/C(=O)c2c(O)c3ccccc3oc2=O)ccc1O [Analog 20, 4-Hydroxy-3-(3-(4-hydroxy-3-methoxyphenyl)-1-oxo-2-propen-1-yl)-2H-1-Benzopyran-2-one] | ≤ 4.00 | –
